{"source": "ChEMBL document CHEMBL3817728", "about": "“Synthesis, Evaluation, and Mechanism Study of Novel Indole-Chalcone Derivatives Exerting Effective Antitumor Activity Through Microtubule Destabilization in Vitro and in Vivo” (J Med Chem, 2016)", "key": {"[1]": {"assay": "Metabolic stability in Sprague-Dawley rat liver microsomes assessed as compound remaining at 30 mins in presence of NADPH regenerating system by HPLC method", "assay_type": "ADME", "conditions": "read-out: Stability", "outline": "(§1)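 Test compound incubated with rat liver microsomes at 37 ℃ in buffer containing an NADPH regenerating system for the stated time. Remaining parent compound was quantified by HPLC.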"}, "[2]": {"assay": "Metabolic stability in Sprague-Dawley rat liver microsomes assessed as compound remaining at 150 mins in presence of NADPH regenerating system by HPLC method", "assay_type": "ADME", "conditions": "read-out: Stability", "outline": "(§2)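 Rat liver microsomes incubated with compound at 37 ℃ for indicated times in buffer containing NADPH regenerating system; residual parent determined by HPLC.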"}, "A549 [3]": {"test_system": "A549", "assay": "Induction of apoptosis in human A549 cells assessed as viable cells at 10 nM after 24 hrs by annexin V-FITC/propidium iodide staining-based flow cytometric method (reference value: 98.9%)", "assay_type": "functional", "conditions": "A549, 24 h, read-out: Activity", "outline": "(§3)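 A549 cells exposed 24 h or 48 h at indicated concentrations, then trypsinized, harvested and stained with Annexin V-FITC and PI; flow cytometry quadrants scored as necrotic (upper left), late apoptotic (upper right), live (bottom left) and early apoptotic (bottom right). Five independent experiments, representative shown.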"}, "A549 [4]": {"test_system": "A549", "assay": "Cell cycle arrest in human A549 cells assessed as accumulation at sub-G1 phase at 3 to 10 nM after 24 to 72 hrs by propidium iodide staining-based flow cytometric analysis", "assay_type": "functional", "outline": "(§4)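 A549 cells exposed to compound for 24, 48 or 72 h, then trypsinized and harvested. DNA stained with propidium iodide and analyzed by flow cytometry. Percentage of cells in each cell-cycle phase was quantified from the DNA histograms, with sub-G1 taken as the hypodiploid peak. Performed at least three times; representative experiments shown.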"}, "[5]": {"assay": "Metabolic stability in Sprague-Dawley rat liver microsomes assessed as compound remaining at 60 mins in presence of NADPH regenerating system by HPLC method", "assay_type": "ADME", "conditions": "read-out: Stability", "outline": "as §1"}, "[6]": {"assay": "Cytotoxicity against human HCT8 cells assessed as cell viability after 48 hrs by MTT assay", "assay_type": "functional, cell-based", "conditions": "HCT-8, 48 h", "outline": "(§5)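 Cancer cell lines treated with compound for 48 h, and viability read by MTT assay. IC50 given as mean ± SD from at least three independent experiments.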"}, "A549 [7]": {"test_system": "A549", "assay": "Cytotoxicity against human A549 cells assessed as cell viability after 48 hrs by MTT assay", "assay_type": "functional, cell-based", "conditions": "A549, 48 h", "outline": "as §5"}, "[8]": {"assay": "Metabolic stability in Sprague-Dawley rat liver microsomes assessed as compound remaining at 120 mins in presence of NADPH regenerating system by HPLC method", "assay_type": "ADME", "conditions": "read-out: Stability", "outline": "as §2"}, "A549 [9]": {"test_system": "A549", "assay": "Induction of apoptosis in human A549 cells assessed as early apoptotic cells at 10 nM after 24 hrs by annexin V-FITC/propidium iodide staining-based flow cytometric method (reference value: 1.07%)", "assay_type": "functional"}, "A549 [10]": {"test_system": "A549", "assay": "Disruption of microtubule network in human A549 cells assessed as multinucleation at 10 nM after 24 hrs by Hoechst 33342 staining-based laser scanning confocal microscopic analysis", "assay_type": "cell-based", "outline": "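A549 cells plated in confocal dishes and incubated with compound for 24 h. Cells were then fixed and stained, and microtubule and spindle organization was imaged by laser confocal microscopy. Experiments done five times; representative results shown.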"}, "[11]": {"assay": "Selectivity ratio of IC50 for quiescent HUVEC to IC50 for human A549 cells", "assay_type": "ADME, cell-based", "conditions": "quiescent HUVEC versus A549 cells, read-out: Ratio IC50", "outline": "(§6)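 Selectivity ratio = IC50 in normal cells / IC50 in A549; IC50 values mean ± SE from dose-response curves of at least three independent experiments. HUVECs kept quiescent in endothelial cell medium with 0.5% fetal calf serum, no growth factor.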"}, "[12]": {"assay": "Cytotoxicity against human Bel7402 cells assessed as cell viability after 48 hrs by MTT assay", "assay_type": "functional, cell-based", "conditions": "Bel-7402, 48 h", "outline": "as §5"}, "[13]": {"assay": "Cytotoxicity against HLF assessed as growth inhibition after 48 hrs by MTT assay", "conditions": "Homo sapiens", "outline": "(§7)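 Non-tumorigenic cells given 48 h compound exposure, and viability read by MTT. IC50 is mean ± SE from dose-response curves of at least three independent experiments. HUVECs were kept quiescent in endothelial cell medium with 0.5% fetal calf serum and no growth factor.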"}, "A549 [14]": {"test_system": "A549", "assay": "Induction of apoptosis in human A549 cells assessed as late apoptotic cells at 1 nM after 48 hrs by annexin V-FITC/propidium iodide staining-based flow cytometric method (reference value: 0.01%)", "assay_type": "functional"}, "A549 [15]": {"test_system": "A549", "assay": "Induction of apoptosis in human A549 cells assessed as early apoptotic cells at 1 nM after 24 hrs by annexin V-FITC/propidium iodide staining-based flow cytometric method (reference value: 1.07%)", "assay_type": "functional"}, "A549 [16]": {"test_system": "A549", "assay": "Induction of apoptosis in human A549 cells assessed as late apoptotic cells at 3 nM after 24 hrs by annexin V-FITC/propidium iodide staining-based flow cytometric method (reference value: 0.01%)", "assay_type": "functional"}, "HUVEC": {"test_system": "HUVEC", "assay": "Cytotoxicity against quiescent HUVEC assessed as growth inhibition after 48 hrs in presence of 0.5% fetal calf serum and absence of growth factor by MTT assay", "assay_type": "cell-based", "conditions": "Homo sapiens", "outline": "as §7"}, "[17]": {"assay": "Cytotoxicity against human A549/CDDP cells assessed as growth inhibition after 48 hrs by MTT assay", "assay_type": "functional, cell-based", "conditions": "A549, 48 h", "outline": "(§8)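 Drug-resistant lines were tested by a 48 h MTT viability assay. IC50 was derived from dose-response curves and reported as mean ± SE of at least three independent experiments.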"}, "HCT-8": {"test_system": "HCT-8", "assay": "Resistance index, ratio of IC50 for human HCT8/VCT cells to IC50 for human HCT8 cells", "assay_type": "functional"}, "MCF7 [18]": {"test_system": "MCF7", "assay": "Cytotoxicity against human MCF7 cells assessed as cell viability after 48 hrs by MTT assay", "assay_type": "functional, cell-based", "conditions": "MCF7, 48 h", "outline": "as §5"}, "A549 [19]": {"test_system": "A549", "assay": "Induction of apoptosis in human A549 cells assessed as viable cells at 10 nM after 48 hrs by annexin V-FITC/propidium iodide staining-based flow cytometric method (reference value: 98.1%)", "assay_type": "functional", "conditions": "A549, 48 h, read-out: Activity", "outline": "as §3"}, "A549 [20]": {"test_system": "A549", "assay": "Induction of apoptosis in human A549 cells assessed as early apoptotic cells at 3 nM after 48 hrs by annexin V-FITC/propidium iodide staining-based flow cytometric method (reference value: 1.95%)", "assay_type": "functional"}, "A549 [21]": {"test_system": "A549", "assay": "Induction of apoptosis in human A549 cells assessed as necrotic cells at 3 nM after 48 hrs by annexin V-FITC/propidium iodide staining-based flow cytometric method (reference value: 0.01%)", "assay_type": "functional", "outline": "as §3"}, "MCF7 [22]": {"test_system": "MCF7", "assay": "Resistance index, ratio of IC50 for human MCF7/DX cells to IC50 for human MCF7 cells", "assay_type": "functional"}, "A549 [23]": {"test_system": "A549", "assay": "Induction of apoptosis in human A549 cells assessed as necrotic cells at 10 nM after 24 hrs by annexin V-FITC/propidium iodide staining-based flow cytometric method (reference value: 0.03%)", "assay_type": "functional"}, "[24]": {"assay": "Selectivity ratio of IC50 for human MCF10A cells to IC50 for human A549 cells", "assay_type": "ADME, cell-based", "conditions": "MCF10A cells versus A549 cells, read-out: Ratio IC50", "outline": "as §6"}, "[25]": {"assay": "Metabolic stability in Sprague-Dawley rat liver microsomes assessed as compound remaining at 180 mins in presence of NADPH regenerating system by HPLC method", "assay_type": "ADME", "conditions": "read-out: Stability", "outline": "as §2"}, "[26]": {"assay": "Cytotoxicity against human A2780/TAX cells assessed as growth inhibition after 48 hrs by MTT assay", "assay_type": "functional, cell-based", "outline": "as §8"}, "A549 [27]": {"test_system": "A549", "assay": "Cell cycle arrest in human A549 cells assessed as decrease in cell level at G1 phase at 1 to 10 nM after 24 to 48 hrs by propidium iodide staining-based flow cytometric analysis", "assay_type": "functional", "outline": "as §4"}, "BJ": {"test_system": "BJ", "assay": "Cytotoxicity against human BJ cells assessed as growth inhibition after 48 hrs by MTT assay", "assay_type": "cell-based", "outline": "as §7"}}, "note": "Activity calls are given as the source filed them. No cut-off for these calls is given here.", "data": [{"compound": "COc1ccc2c(/C=C(\\C)C(=O)c3cc(OC)c(OC)c(OC)c3)c[nH]c2c1", "values": [{"measurement": "remaining at 0.5 h", "setting": "[1]", "result": 85.6, "unit": "%"}, {"measurement": "remaining at 2.5 h", "setting": "[2]", "result": 54.1, "unit": "%"}, {"measurement": "viability at 0.01 µM", "setting": "A549 [3]", "result": 60.4, "unit": "%"}, {"measurement": "Activity", "setting": "A549 [4]", "result": "Active"}, {"measurement": "remaining at 1 h", "setting": "[5]", "result": 80.5, "unit": "%"}, {"measurement": "IC50", "setting": "[6]", "result": 6, "unit": "nM"}, {"measurement": "IC50", "setting": "A549 [7]", "result": 3, "unit": "nM"}, {"measurement": "remaining at 2 h", "setting": "[8]", "result": 66.3, "unit": "%"}, {"measurement": "Activity", "setting": "A549 [9]", "result": 25.27, "unit": "%"}, {"measurement": "Activity", "setting": "A549 [10]", "result": "Active"}, {"measurement": "selectivity ratio", "setting": "[11]", "result": 54.3}, {"measurement": "IC50", "setting": "[12]", "result": 9, "unit": "nM"}, {"measurement": "IC50", "setting": "[13]", "result": 5670, "unit": "nM"}, {"measurement": "Activity", "setting": "A549 [14]", "result": 14.6, "unit": "%"}, {"measurement": "Activity", "setting": "A549 [15]", "result": 12.8, "unit": "%"}, {"measurement": "Activity", "setting": "A549 [16]", "result": 3.56, "unit": "%"}, {"measurement": "IC50", "setting": "HUVEC", "result": 163, "unit": "nM"}, {"measurement": "IC50", "setting": "[17]", "result": 4, "unit": "nM"}, {"measurement": "Ratio IC50", "setting": "HCT-8", "result": 0.42}, {"measurement": "IC50", "setting": "MCF7 [18]", "result": 6, "unit": "nM"}, {"measurement": "viability at 0.01 µM", "setting": "A549 [19]", "result": 15.6, "unit": "%"}, {"measurement": "Activity", "setting": "A549 [20]", "result": 26.8, "unit": "%"}, {"measurement": "Activity", "setting": "A549 [21]", "result": 2.69, "unit": "%"}, {"measurement": "Ratio IC50", "setting": "MCF7 [22]", "result": 1.5}, {"measurement": "Activity", "setting": "A549 [23]", "result": 2.94, "unit": "%"}, {"measurement": "selectivity ratio", "setting": "[24]", "result": 891}, {"measurement": "remaining at 3 h", "setting": "[25]", "result": 42.4, "unit": "%"}, {"measurement": "IC50", "setting": "[26]", "result": 124, "unit": "nM"}, {"measurement": "Activity", "setting": "A549 [27]", "result": "Active"}, {"measurement": "IC50", "setting": "BJ", "result": 8920, "unit": "nM"}]}]}
